Published values from different studies.
MDM2: E3 ubiquitin-protein ligase Mdm2 (MDM2, Homo sapiens, UniProt Q00987)
PRCP: Lysosomal Pro-X carboxypeptidase (PRCP, Homo sapiens, UniProt P42785)
CHRM1: Muscarinic acetylcholine receptor M1 (CHRM1, Homo sapiens, UniProt P11229)
4,4'-diapophytoene synthase: 4,4'-diapophytoene synthase (Staphylococcus aureus, UniProt A9JQL9)

Compound | target | assay | setting | endpoint | result
CSCC[C@H](NC(=O)[C@@H](NC(=O)[C@@H](N)Cc1ccc(O)cc1)C(C)C)C(=O)NCC(=O)N[C@@H](Cc1c[nH]cn1)C(=O)O | Melanocortin receptor 3 (Mus musculus, UniProt P33033) | reporter gene, agonist | – | EC50 | > 100 µM
N[C@@H](C[C@]1(C(=O)O)C[C@H]2OC[C@@H](O)[C@@H](O)[C@H]2O1)C(=O)O | Glutamate receptor ionotropic, kainate 3 (Rattus norvegicus, UniProt P42264, T520A) | ligand displacement, radioligand | – | Ki | 1.4 µM
CCCCN1CCC(COC(=O)c2cc(Cl)c(N)c3c2OCCO3)CC1 | 5-hydroxytryptamine receptor 4 (HTR4, Homo sapiens, UniProt Q13639) | ligand displacement, radioligand | – | Ki | 0.0001 µM
CC(=O)[C@@]1(O)CC[C@H]2[C@@H]3C=C(Cl)C4=CC(=O)[C@@H]5C[C@@H]5[C@]4(C)[C@H]3CC[C@@]21C | Progesterone receptor (PGR, Homo sapiens, UniProt P06401) | enzyme activity | – | IC50 | 0.003 µM
CC(C)[C@@H]1NC(=O)[C@H](CO)NC(=O)[C@H](CO)NC(=O)[C@H](CO)N(C)C(=O)[C@H](CC(=O)O)NC(=O)[C@H](CO)NC(=O)[C@H](Cc2ccccc2)NC(=O)CSC[C@@H](C(=O)NCC(N)=O)NC(=O)[C@H](CC(N)=O)NC(=O)[C@H](CCCNC(=N)N)NC(=O)[C@H](C)NC(=O)[C@H](Cc2ccc(-c3ccccc3)cc2)NC(=O)[C@H](CC(N)=O)NC(=O)[C@@H]2CCCN2C1=O | MDM2 | ligand displacement, TR-FRET | – | Ki | > 8.06 µM
NCCCCCCNC(=O)c1ccc(NC(=O)c2ccc(CN(C(=O)c3ccc4c(c3)OCC(=O)N4)C3CC3)cc2)cc1 | Histone-lysine N-methyltransferase NSD2 (NSD2, Homo sapiens, UniProt O96028) | protein level, degrader | – | DC50 | 0.35 µM
CC(C)[C@H](N)C(=O)N1CCC[C@H]1B(O)O | PRCP | enzyme activity, inhibitor | – | IC50 | 50.3 µM
c1cc(N2CCNCC2)c2cc[nH]c2c1 | CHRM1 | ligand displacement, radioligand | cell membranes | Ki | > 31.6 µM
COc1cc(C(=O)N2CC[C@@H](O)[C@@H](N)C2)cc2nc(-c3cc4ccccc4n3CC3CC3)n(C)c12 | CHRM1 | calcium signal, agonist | – | EC50 | 5.01 µM
O=P(O)(O)C(CCCc1cccc(Oc2ccccc2)c1)S(=O)(=O)O (stereo not shown) | 4,4'-diapophytoene synthase | enzyme activity, inhibitor | – | Ki | 0.02 µM
CC(C)=CCC/C(C)=C/CC/C(C)=C/CSc1ccccc1C(=O)O | 4,4'-diapophytoene synthase | enzyme activity, inhibitor | – | Ki | 0.11 µM
N#CC(CCN1CCC(N)CC1)(c1ccccc1)c1ccccc1 | Potassium voltage-gated channel subfamily A member 3 (Kcna3, Mus musculus, UniProt P16390) | ion current, inhibitor, patch clamp | – | IC50 | > 100 µM
CC(=O)N[C@@H](CC(C)C)C(=O)N[C@H](C(=O)N[C@@H](Cc1ccccc1)C(=O)N[C@@]1(C)CCCC=CCCC[C@@](C)(C(=O)N[C@@H](CCC(N)=O)C(=O)N[C@@H](CC(C)C)C(=O)N[C@H](C(=O)N[C@@H](CO)C(N)=O)[C@@H](C)O)NC(=O)[C@H](Cc2c[nH]c3ccccc23)NC(=O)[C@H](Cc2ccc(O)cc2)NC(=O)[C@H](CCC(=O)O)NC1=O)[C@@H](C)O | MDM2 | ligand displacement, FP | – | IC50 | 0.049 µM
CC(C)C[C@H](NC(=O)[C@H](Cc1ccccc1)NC(=O)c1cnccn1)B(O)O | PRCP | enzyme activity, inhibitor | – | IC50 | 12.4 µM
CC[C@H](C)[C@H](NC(=O)[C@H](CCCNC(=N)N)NC(=O)[C@H](CCCCN)NC(=O)[C@@H]1CCCN1C(=O)[C@@H](N)CC(C)C)C(=O)N[C@@H](C)C(=O)O | N-terminal Xaa-Pro-Lys N-methyltransferase 1 (Homo sapiens, UniProt Q9BV86) | binding, ITC | pH 7.5 | Kd | 48 µM
O=C(O)c1ccccc1-c1c2cc(Br)c(=O)cc-2oc2[c]([Hg+])c(O)c(Br)cc12 | Papain (Carica papaya, UniProt P00784) | binding, ITC | – | Kd | ~39000 µM
